# HSF-1 act: increases HSF-1 driven luciferase reporter signal; 300,000 compounds, 1.7% hits; activation, % at 9 µM; NIH3T3-HGL HSF-1 luciferase reporter, MG132, 8 h; 100% = twice DMSO control signal;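 active = mean replicate activation of at least 50% with a set share of replicates each reaching 50%; inconclusive = only one of those two conditions met; inactive = mean below 50% and too few replicates reaching it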;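 also: 0% = median of the neutral control wells and 100% = twice that signal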
# AI-2 QS mod: modulates the Vibrio harveyi AI-2 quorum sensing system. Vibrio harveyi JMH597 AI-2 luminescence/OD600 ratio, 9 h; hits give low values; strain lacks LuxN and CqsS sensors; 0 = neutral-control median. 300,000 compounds, 0.4% hits. activity change, % at 7.5 µM; in the data active = activity change below about -75%, passing the limit was not always enough; inconclusive = no clear call, values can overlap the other calls;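 also: luminescence divided by OD600 gain over 9 h not by final OD600 alone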
# HCV core dimer: HCV core protein dimerization inhibition. TR-FRET GST/Flag-core106 dimerization, 1536-well. 300,000 compounds, 0.33% hits. inhibition, % at 5 µM;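 active = inhibition above the mean of all tested compounds plus 3 SD, set per screening campaign, cut at about 45% in these data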
#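 Assay system: GST-tagged and Flag-tagged HCV core protein residues 1-106 / Times: compound-protein-antibody incubation 4 h at 22.5 °C / Signal: time-resolved FRET, ex 340 nm, em 617 and 671 nm / Evaluation: % inhibition based on acceptor/donor emission ratio / Benchmarks: wells lacking GST-core106 and wells with excess unlabelled core106 / Repeats: singlicate, one well per compound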
# HSF1 inhib: HSF1 inhibition; AID 2098; 300,000 compounds, 0.77% hits; activity change, negative = inhibition, % at 7.5 µM (by protocol); NIH3T3-HGL HSE-luciferase, MG132-induced, luminescence 8 h; hits give low values;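 active = more than half of replicate wells show activity change below -50%, luminescence cut by over half; inconclusive = some wells, but at most half, below -50%; inactive = no replicate well below -50%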;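 also: luciferase reports HSF-1 transcriptional activity via heat shock element; 0% = median of DMSO wells and -100% = zero luminescence signal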
# PHOSPHO1 inh: inhibitors of human PHOSPHO1 phosphatase. Q8TCT1. recombinant PHOSPHO1, absorbance phosphatase assay. inhibition, % at 13.3 µM. 290,000 compounds, 1.1% hits. AID 1565; in the data active = inhibition above about 60%
# Target sequence (Q8TCT1 whole entry, looked up): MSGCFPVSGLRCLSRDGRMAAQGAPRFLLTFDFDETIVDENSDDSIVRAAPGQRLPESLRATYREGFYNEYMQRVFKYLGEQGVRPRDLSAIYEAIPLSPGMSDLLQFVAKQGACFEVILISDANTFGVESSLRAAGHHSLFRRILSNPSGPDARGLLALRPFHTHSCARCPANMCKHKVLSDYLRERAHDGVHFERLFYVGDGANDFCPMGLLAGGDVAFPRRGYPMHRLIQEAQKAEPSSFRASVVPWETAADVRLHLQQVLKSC
# ALR H2O2 inh: inhibitors of human sulfhydryl oxidase ALR. P55789. purified ALR, DTT oxidation, H2O2 HRP-luminol luminescence. inhibition, % (test concentration not listed). 290,000 compounds, 3.8% hits;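 active = mean replicate inhibition above about 79%, with every replicate also reaching it, limit read from the data; inconclusive = only one of the two criteria met; inactive = mean below limit and not every replicate reaching it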
# Target sequence (P55789 whole entry, looked up): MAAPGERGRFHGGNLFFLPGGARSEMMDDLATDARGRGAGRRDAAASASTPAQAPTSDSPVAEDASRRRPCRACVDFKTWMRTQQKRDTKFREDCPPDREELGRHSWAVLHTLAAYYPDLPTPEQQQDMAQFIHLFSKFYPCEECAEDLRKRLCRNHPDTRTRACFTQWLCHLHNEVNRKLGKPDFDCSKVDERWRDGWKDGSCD
# * = called active by the depositor; ? = inconclusive; · = no result given. Only some compounds are listed: those with a hit (about 6.8% of all), similar ones and a draw of the others.
SMILES,HSF-1 act,AI-2 QS mod,HCV core dimer,HSF1 inhib,PHOSPHO1 inh,ALR H2O2 inh
CCNC(=S)NNC(=S)NCc1ccccc1,9.9,30.4,1.6,-6.2,11.0,49.8
CCc1nc2ccc(C(=O)O)cc2nc1CC,-71.3,35.1,-9.2,-68.6*,-4.0,·
COc1cc(OC)c(OC)cc1/C=N/Nc1ncnc2c1[nH]c1ccccc12,-24.4,31.2,-12.3,-18.7,6.5,-20.3
Cc1ccc2c(c1)Oc1ccccc1C=C2C(=O)O,-13.0,0.6,4.7,-5.5,36.3,9.0
Cc1ccccc1NC1=C(Cl)C(=O)N(C2CCCCC2)C1=O,1.0,17.2,2.5,-2.6,4.9,9.6
O=C(CCN1C(=O)c2ccccc2S1(=O)=O)Nc1ccc2c(c1)OCCO2,-1.8,15.0,-10.0,3.0,11.3,·
O=S(=O)(NCC(c1cccnc1)N1CCN(Cc2ccccc2)CC1)c1cc(F)ccc1F (configuration not stated),-0.5,2.7,-2.4,-0.3,70.6*,-4.8
Cc1ccc(-c2nc(N)sc2C)cc1,-1.4,13.0,-2.8,-5.2,-14.0,·
COc1ccccc1CNC(=O)c1nn(C)c2c1CS(=O)(=O)c1ccccc1-2,-3.8,26.2,12.4,-5.3,-3.2,3.5
CC(C)N(CCCNC(=O)c1ccc(N2CCCC2=O)cc1)Cc1ccccc1,-10.0,26.1,-3.7,0.4,-14.8,-4.5
CC(NC(=O)/C(C#N)=C/c1ccc(N2CCOCC2)cc1)c1ccccc1 (configuration not stated),3.8,·,7.7,-11.3,21.7,10.1
Cc1cccn2c(=O)c(/C=C(\C#N)C(=O)NC3CCS(=O)(=O)C3)c(Oc3ccccc3Cl)nc12 (configuration not stated),31.4,·,0.5,10.6,44.0,21.3
Nc1ccccc1SC/C=C/CSc1ccccc1N,32.5,-43.4,3.6,2.1,9.8,99.0*
CCC(=O)Nc1nnc(SCC(=O)c2ccc3c(c2)Cc2ccccc2-3)s1,14.8,22.5,-54.7,4.6,-38.6,-4.5
CCC(=O)N1CCc2cc(S(=O)(=O)CCC(=O)Nc3ccc(OC)c(OC)c3)ccc21,0.0,10.8,5.0,1.1,3.3,-18.3
Cc1nc(SCC(=O)c2ccc(F)cc2)c([N+](=O)[O-])[nH]1,8.4,7.7,-4.3,5.1,19.5,93.3*
CCc1nnc(N2C(=O)c3ccc(Oc4ccc([N+](=O)[O-])cc4)cc3C2=O)s1,-6.6,14.1,0.5,9.9,-7.1,92.6*
COc1cccc(CN2CCN(c3ncccn3)CC2)c1,4.8,14.2,-1.3,-10.4,3.4,-11.3
CSc1cccc(NC(=O)C2CCCN(c3ncnc4c3nc3n4CCCCC3)C2)c1 (configuration not stated),2.5,1.2,2.0,2.0,39.5,-5.8
CCN1C(=O)[C@H]2[C@@H](c3ccc(-c4ccc5c(c4)OCO5)cc3)N[C@@](Cc3ccccc3)(C(=O)OC)[C@H]2C1=O,·,·,·,·,·,-1.6
Cc1oc(-c2ccccc2Cl)nc1CS(=O)(=O)CC(=O)NC1CCCC1,-8.4,5.4,-1.7,2.3,7.0,97.8*
Cc1cc(NC(=O)CN(C)S(=O)(=O)c2cnc[nH]2)ccc1Br,16.7,24.5,-4.7,8.3,12.1,1.2
Cc1cnc(=O)[nH]c1SCc1ccc([N+](=O)[O-])cc1,11.5,31.1,-7.0,0.3,26.3,99.2*
COc1cccc(NC(=O)C2CCC(CNS(=O)(=O)c3ccc4c(c3)CC(C)N4C(C)=O)CC2)c1 (configuration not stated),2.8,18.9,-3.2,5.6,32.4,-1.5
CN(CC(=O)Nc1ccccc1Cl)C(=O)Cn1nnc(-c2ccc(F)cc2)n1,-5.4,33.9,2.0,-3.1,·,0.7
SMILES,HSF-1 act,AI-2 QS mod,HCV core dimer,HSF1 inhib,PHOSPHO1 inh,ALR H2O2 inh
O=C(CN1C(=O)NC2(CCCC2)C1=O)OCCOc1cccc(Br)c1,13.8,3.0,-8.3,6.5,·,·
Cc1ccc(-c2nc3ccsc3c(=O)[nH]2)cc1,41.5,12.3,-0.1,8.2,-11.1,2.1
O=C(CSCc1ccc(Cl)cc1)Nc1cccc(C(=O)Nc2ccccc2C(=O)O)c1,-18.1,12.7,22.9,-6.3,-11.3,97.6*
CCOc1ccc(NC(=O)C2CCCCN2S(=O)(=O)c2ccccc2)cc1 (configuration not stated),10.4,0.9,2.5,-9.0,88.6*,-11.3
COc1cc(/C=C(\C#N)C(=O)Nc2ccccn2)ccc1O,23.3,32.9,-7.7,-3.4,6.3,9.3
COc1cc(S(=O)(=O)N2CCOCC2)ccc1NC(=O)CSc1nnc(N)s1,6.3,12.6,-0.9,3.0,64.6*,-5.7
CCN(CC)CCNC(=O)c1nn(-c2ccc(C)cc2)c(=O)c2c1c1ccccc1n2C,7.8,20.0,3.4,-1.2,-31.3,-3.5
Cc1cc(C(=O)CSc2nc3ccccc3o2)c(C)n1CC1CCCO1 (configuration not stated),-51.0,24.7,3.0,-42.6,92.7*,0.0
O=C(NCC(c1ccco1)N1CCc2ccccc2C1)C(=O)Nc1ccccc1 (configuration not stated),12.4,23.2,2.7,2.5,·,-13.5
O=C(NCc1ccccn1)C(=O)NCC(c1ccco1)N1CCOCC1 (configuration not stated),-4.5,1.7,3.5,-2.6,34.1,-3.4
CC(=Nc1ccccc1)C1=C(O)CCCC1=O,62.7*,17.2,6.8,9.5,5.9,-3.8
Cc1ccc(C2/C(=C(/O)c3ccccc3)C(=O)C(=O)N2CCN2CCOCC2)o1 (configuration not stated),-11.4,11.2,-0.2,-9.4,75.5*,-4.0
COc1ccccc1NC(=S)N1CCN(Cc2ccc3c(c2)OCO3)CC1,13.2,17.9,-6.9,11.1,-5.7,-27.1
CC(=O)NC1C(=O)N=C(SCC(=O)Nc2cccc(Cl)c2)NC1=O (configuration not stated),5.0,14.2,-2.5,-1.0,27.8,99.2*
Nc1nc(Oc2ccc(F)cc2)c(Br)c(=O)[nH]1,-71.9,·,-3.1,-63.8*,2.6,1.0
CCN1CCN(Cc2ccc(NC(=O)c3ccc(C)c(NC(=O)c4cccc5[nH]ccc45)c3)cc2C(F)(F)F)CC1,-61.5,-2.3,-8.9,-55.0*,15.8,-7.1
CSc1ccc(/C=N/n2c(C3CCCCC3)n[nH]c2=S)cc1,-1.0,-46.7,-0.1,-8.4,·,3.6
Cc1oc(=O)c(NC(=O)c2ccccc2)cc1C(=O)c1ccccc1,121.4*,25.5,-1.1,79.4,33.0,71.4
Cc1cccc(CSC2=NCCN2C(=O)c2ccc(S(=O)(=O)N(C)C)cc2)c1,-4.2,22.5,-5.5,-0.5,20.4,14.0
COc1ccc(CN(C)C(=O)c2ccc(NS(=O)(=O)c3ccc4[nH]c(=O)[nH]c4c3)cc2)c(OC)c1OC,·,·,·,·,·,25.2
COc1ccc(CCNC(=O)c2cc(COc3c(C)cccc3C)on2)c(OC)c1,56.0*,0.2,-10.0,18.2,19.0,-2.2
COc1cc(OC)c(OC)cc1/C=N/Nc1nc2ccccc2[nH]1,266.5*,9.3,-32.0,246.5,40.9,3.7
CCCC(=O)Nc1ccc(Nc2ccccc2)cc1,1.9,-58.2,-15.4,-5.1,22.8,99.2*
O=C(NNc1ccc([N+](=O)[O-])cc1)c1ccco1,5.3,-26.4,2.2,6.4,19.0,98.6*
CCc1ccc(-c2nc(CS(=O)CC(=O)NCc3ccco3)c(C)o2)cc1 (configuration not stated),-54.4,18.8,14.0,-47.6,26.3,98.6*
COc1ccc(Cc2nnc(SCC(=O)Nc3ccc(C)cc3)n(N)c2=O)cc1,-2.5,-41.5,-1.8,2.3,·,-4.6
O=S(=O)(NCc1cccs1)c1ccccc1Cl,-9.9,9.4,-0.3,-3.0,·,2.5
O=C(O)CCCC(=O)Nc1cccc(C(=O)Nc2ccccc2C(=O)O)c1,-12.2,18.6,-1.8,5.0,14.0,-3.2

# Screens from PubChem.
